Calls of active or inactive are those of the source. The calls are words filed in the database; no cut-off is given here.
Legend:
[1] = molecular target: T1, Estrogen-related receptor gamma (Homo sapiens, UniProt P62508); assay: Agonist activity at Gal4 fused ERRgamma-LBD (unknown origin) expressed in HEK293T cells after 20 hrs by UAS-luciferase reporter gene assay; type: cell-based
T1 sequence (P62508 whole entry): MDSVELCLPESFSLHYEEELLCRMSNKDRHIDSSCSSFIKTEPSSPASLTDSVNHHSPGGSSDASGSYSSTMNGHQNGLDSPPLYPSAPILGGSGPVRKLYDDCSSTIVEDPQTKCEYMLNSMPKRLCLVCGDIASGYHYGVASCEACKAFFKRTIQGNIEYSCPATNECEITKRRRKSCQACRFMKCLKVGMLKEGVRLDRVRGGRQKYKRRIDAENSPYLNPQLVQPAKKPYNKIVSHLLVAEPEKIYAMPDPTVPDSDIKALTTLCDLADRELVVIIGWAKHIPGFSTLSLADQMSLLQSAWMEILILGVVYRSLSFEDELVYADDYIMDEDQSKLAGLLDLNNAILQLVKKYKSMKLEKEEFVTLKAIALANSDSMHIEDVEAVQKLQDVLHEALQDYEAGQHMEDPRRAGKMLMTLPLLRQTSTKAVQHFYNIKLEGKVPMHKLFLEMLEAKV
Outline: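 HEK293T cells carrying Gal4-ERRγ fusion with UAS-luciferase reporter; compounds run as concentration-response curves; counterscreened in parallel against Gal4-VP16::UAS-Luc to flag non-specific activation.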

[2] = molecular target: T2, Steroid hormone receptor ERR1 (Homo sapiens) (UniProt P11474); assay: Agonist activity at alphaHis-SUMO-tagged ERRalpha-LBD (unknown origin) assessed as decrease in RIP140 peptide recruitment by TR-FRET assay
T2 sequence (whole entry): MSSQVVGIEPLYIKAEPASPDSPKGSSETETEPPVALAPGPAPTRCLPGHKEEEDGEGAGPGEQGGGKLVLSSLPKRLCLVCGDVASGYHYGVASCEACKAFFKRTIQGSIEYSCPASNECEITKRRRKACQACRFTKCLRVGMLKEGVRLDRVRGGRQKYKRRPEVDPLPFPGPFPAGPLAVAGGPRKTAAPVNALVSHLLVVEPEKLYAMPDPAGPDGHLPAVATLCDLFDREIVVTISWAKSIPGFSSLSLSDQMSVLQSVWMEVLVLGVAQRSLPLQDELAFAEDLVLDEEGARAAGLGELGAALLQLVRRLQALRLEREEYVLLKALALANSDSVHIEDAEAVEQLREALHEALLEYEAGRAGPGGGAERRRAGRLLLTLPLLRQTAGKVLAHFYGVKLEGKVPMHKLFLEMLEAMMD
Outline: (§1)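 Terbium/fluorescein TR-FRET read-out: excitation 340 nm, emission 520 nm (fluorescein) and 490 nm (terbium). The 520/490 nm ratio is expressed as fold change over a DMSO-only control and plotted against concentration to give EC50.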

[3] = molecular target: T1, Estrogen-related receptor gamma; assay: Agonist activity at human N-terminal alphaHis-SUMO-tagged ERRgamma-LBD (229 to 458 residues) expressed in Escherichia coli BL21 gold (DE3) cells assessed as decrease in RIP140 peptide recruitment after 2 hrs by TR-FRET assay; settings: read-out: EC50
Outline: (§2)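 Terbium/fluorescein TR-FRET read-out: excitation 340 nm, emission 520 nm (fluorescein) and 490 nm (terbium). The 520/490 nm ratio is expressed as fold change over a DMSO-only control. Values are the arithmetic mean of at least two separate runs.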

[4] = Half life in human liver microsomes at 1 uM in presence of NADPH by LC-MS/MS analysis; type: ADME, microsome
[5] = species on record: Homo sapiens; assay: Selectivity ratio of EC50 for alphaHis-SUMO-tagged ERRbeta-LBD (unknown origin) to EC50 for human N-terminal alphaHis-SUMO-tagged ERRgamma-LBD (229 to 458 residues) expressed in Escherichia coli BL21 gold (DE3) cells
[6] = Half life in rat liver microsomes at 1 uM in presence of NADPH by LC-MS/MS analysis; type: ADME, microsome
[7] = molecular target: T3, Steroid hormone receptor ERR2 (Homo sapiens, UniProt O95718); assay: Agonist activity at alphaHis-SUMO-tagged ERRbeta-LBD (unknown origin) assessed as decrease in RIP140 peptide recruitment by TR-FRET assay; outline: as §1
T3 sequence (O95718 whole entry): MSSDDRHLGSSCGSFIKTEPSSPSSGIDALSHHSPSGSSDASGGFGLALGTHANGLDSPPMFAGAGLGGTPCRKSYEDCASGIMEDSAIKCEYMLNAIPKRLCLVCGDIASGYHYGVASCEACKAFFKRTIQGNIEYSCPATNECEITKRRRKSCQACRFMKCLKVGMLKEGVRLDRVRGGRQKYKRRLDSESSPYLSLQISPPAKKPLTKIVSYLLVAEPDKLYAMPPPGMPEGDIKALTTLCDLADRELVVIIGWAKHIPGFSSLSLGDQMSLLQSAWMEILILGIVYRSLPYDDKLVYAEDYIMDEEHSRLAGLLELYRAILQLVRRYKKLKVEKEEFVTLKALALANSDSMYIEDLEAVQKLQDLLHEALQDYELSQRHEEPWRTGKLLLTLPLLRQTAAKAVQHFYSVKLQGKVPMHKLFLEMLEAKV

[8] = Half life in mouse liver microsomes at 1 uM in presence of NADPH by LC-MS/MS analysis; type: ADME, microsome
[9] = molecular target: T1, Estrogen-related receptor gamma; assay: Inverse agonist activity at human N-terminal alphaHis-SUMO-tagged ERRgamma-LBD (229 to 458 residues) expressed in Escherichia coli BL21 gold (DE3) cells assessed as decrease in RIP140 peptide recruitment after 2 hrs by TR-FRET assay; outline: as §2
[10] = molecular target: T1, Estrogen-related receptor gamma; assay: Partial agonist activity at human N-terminal alphaHis-SUMO-tagged ERRgamma-LBD (229 to 458 residues) expressed in Escherichia coli BL21 gold (DE3) cells assessed as increase in RIP140 peptide recruitment after 2 hrs by TR-FRET assay

CC(C)(C)c1ccc(CCNC(=O)c2ccc(O)cc2)cc1
EC50 [1]: 4.7 µM | Activity [2]: inactive | EC50 [3]: 0.7 µM | t1/2 [4]: 6.8 min | Ratio EC50 [5]: 7 to 8 | t1/2 [6]: 1.6 min | EC50 [7]: 0.09 µM | t1/2 [8]: 3.3 min

CC(C)(C)c1ccc(CCNC(=O)c2ccccc2O)cc1
EC50 [9]: 2.9 µM

Cc1cc(O)ccc1C(=O)NCCc1ccc(C(C)(C)C)cc1
EC50 [3]: 0.76 µM | t1/2 [4]: 3.6 min | Ratio EC50 [5]: 30 to 40 | t1/2 [6]: 1.5 min | EC50 [7]: 0.02 µM | t1/2 [8]: 1.5 min

CC(C)(C)c1ccc(CCNC(=O)Cc2ccc(O)cc2)cc1
Activity [2]: inactive | EC50 [3]: 0.95 µM | EC50 [7]: 2.7 µM

CCN(CC)c1ccc(CCNC(=O)c2ccc(O)cc2)cc1
Activity [2]: inactive | EC50 [3]: 0.39 µM | t1/2 [4]: 3.1 min | t1/2 [6]: 3.9 min | EC50 [7]: 0.63 µM | t1/2 [8]: 2.2 min

CC(C)(C)c1ccc(CCNC(=O)c2ccc(O)cc2N)cc1
Ratio EC50 [5]: 7 to 8 | EC50 [7]: 0.045 µM | EC50 [10]: 0.3 µM

CC(C)(C)c1ccc(CCNC(=O)c2ccc(O)cc2Cl)cc1
EC50 [3]: 0.95 µM | t1/2 [4]: 2.9 min | Ratio EC50 [5]: 30 to 40 | t1/2 [6]: 1.1 min | EC50 [7]: 0.031 µM | t1/2 [8]: 1.2 min

Reference: ChEMBL document CHEMBL4184311, “Design, synthesis, and evaluation of simple phenol amides as ERRγ agonists” (Bioorg Med Chem Lett, 2018)
